# SENP1 inh: blocks the human SENP1 SUMO protease catalytic domain; Q9P0U3; recombinant SENP1 catalytic domain, CyPet-SUMO1-YPet FRET cleavage; inhibition, % at 10 µM; hit rate 0.21% among 360,000; AID 624204;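 active means inhibition at least 30% at 10 µM, raw YFP signal under a set limit, fluorescence ratio 0.5 to 1.5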
#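 Test system: hSENP1 catalytic domain, recombinant; Amount: 20 pM final SENP1 enzyme; Medium: Tris pH 8 buffer plus EDTA, NaCl, BME, BSA, NP40, catalase; Schedule: 50 min enzyme reaction, room temperature, light-protected; Technique: FRET fluorescence in CFP and YFP emission channels; Controls: no-enzyme wells low, DMSO-plus-enzyme wells high control.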
# TPT1 inhibitor: inhibitors of Candida albicans tRNA 2'-phosphotransferase TPT1 | hit rate 0.81% among 300,000 | recombinant caTPT1, FP RNA substrate dephosphorylation | inhibition, % at 5 µM;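 active means inhibition above the mean of all tested compounds plus 3 SD, set per screening campaign, cut at about 24% in these data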
# Rpn11 block: inhibitors of human proteasome Rpn11 | O00487 | human 26S proteasome, Ub4-pepOG fluorescence polarization; 20S core pre-blocked with epoxomicin | inhibition, % at 20 µM | hit rate 0.59% among 360,000 | AID 588493;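 active means inhibition at 20 µM, scaled to each plate's controls, above about 33%, limit read from the data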
# HNF4A DNA FP: change in binding of human HNF4 alpha to DNA; P41235; HNF4a-FITC DNA binding, fluorescence polarization, 1 h; activity change, % at 10 µM; hit rate 0.3% among 360,000; AID 1224865; in the data active means activity change above about 30%, passing the limit was not always enough
# CSN deneddyl inh: blocks human CSN-mediated cullin deneddylation. Q92905. Purified CSN, SCF-Nedd8-OG deneddylation, fluorescence polarization. inhibition, % at 12.5 µM. hit rate 0.38% among 360,000. AID 651999;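 active means pattern-corrected inhibition above about 35%, with an unprinted fluorescence ratio check between 0.5 and 1.5, limit read from the data, passing the limit was not always enough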
#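 test system = HEK293T-derived human Csn5 enzyme | amount = 0.24 nM Csn5 enzyme, final concentration | medium = Tris/NaCl/DTT buffer, pH 7.5 | schedule = 90 min reaction at room temperature | signal = FP | evaluation = inhibition of Csn5 cleavage, % | compound dosing = single dose of 12.5 µM compound with 0.25% DMSO | probe or stimulus = 10 nM SCFSkp2-Nedd8OG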
# TPT1 inh confirm: TPT1 (C. albicans) inhibition, confirmation; shares compounds with TPT1 inhibitor; recombinant caTPT1, fluorescence polarization, RNase T1 coupled; inhibition, % at 5 µM; hit rate 74% among 2,400;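 active means inhibition above the primary screen limit, the mean inhibition of all tested compounds plus 3 SD, cut at about 25% in these data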
# RNase T1 counter: blocks Aspergillus oryzae RNase T1, a TPT1 counter-screen | shares compounds with TPT1 inhibitor | RNase T1 cleavage, fluorescence polarization, 1536-well | inhibition, % at 5 µM | hit rate 83% among 2,400 | AID 2153;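 active means inhibition above the solvent-only control well mean plus 3 SD, limit set per screening run, cut at about 23% in these data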;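 further: inhibitors block cleavage so intact labeled substrate keeps polarization high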
# Target sequence (P00651 whole entry, looked up): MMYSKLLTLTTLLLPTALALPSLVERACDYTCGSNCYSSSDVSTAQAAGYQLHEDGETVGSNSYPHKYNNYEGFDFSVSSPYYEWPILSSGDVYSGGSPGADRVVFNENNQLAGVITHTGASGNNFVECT
# Rpn11 confirm: Rpn11 inhibition confirmation, single concentration. inhibition, % at 20 µM. hit rate 29% among 1,900. AID 602318. purified human 26S proteasome, Ub4-pepOG fluorescence polarization; proteasome pretreated with epoxomicin. shares compounds with Rpn11 block
# MMP-2 counter-1: MMP-2 (human) inhibition counter-screen; shares compounds with Rpn11 block; recombinant MMP-2, FRET peptide cleavage fluorescence; inhibition, % at 20 µM; hit rate 4% among 1,900; AID 602330;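 further: human MMP-2 activated beforehand with APMA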
# Thrombin inh: counter-screen for RPN11 inhibitors: inhibition of bovine thrombin; inhibition, % at 20 µM; AID 602333; shares compounds with Rpn11 block; hit rate 13% among 1,900; bovine thrombin cleavage of Ub4-pepOG, fluorescence polarization;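 active means mean inhibition at least 40% at 20 µM, or signal 3 deviations below plate average, so some actives read negative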
# Target sequence (P00735 whole entry, looked up): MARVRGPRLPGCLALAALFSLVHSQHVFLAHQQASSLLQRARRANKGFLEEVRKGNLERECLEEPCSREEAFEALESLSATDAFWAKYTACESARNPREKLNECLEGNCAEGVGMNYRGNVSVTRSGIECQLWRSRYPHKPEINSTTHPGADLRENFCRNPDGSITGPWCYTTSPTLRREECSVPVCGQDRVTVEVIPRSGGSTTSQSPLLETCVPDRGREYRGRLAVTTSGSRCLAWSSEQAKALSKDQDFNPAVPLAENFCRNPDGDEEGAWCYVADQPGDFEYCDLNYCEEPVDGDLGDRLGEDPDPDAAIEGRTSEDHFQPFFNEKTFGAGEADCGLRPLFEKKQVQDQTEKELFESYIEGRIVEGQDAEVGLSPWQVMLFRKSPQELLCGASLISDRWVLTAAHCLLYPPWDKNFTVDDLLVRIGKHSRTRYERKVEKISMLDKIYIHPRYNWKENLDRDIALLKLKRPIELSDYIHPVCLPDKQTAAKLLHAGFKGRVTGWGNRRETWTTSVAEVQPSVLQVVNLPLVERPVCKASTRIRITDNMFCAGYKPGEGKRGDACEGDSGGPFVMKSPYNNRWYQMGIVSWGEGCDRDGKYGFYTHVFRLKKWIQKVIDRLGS
# SENP1 inh conf: SENP1 (human) inhibition, single concentration confirmation; shares compounds with SENP1 inh; recombinant SENP1, CyPet-SUMO1-YPet FRET cleavage; inhibition, % at 10 µM; hit rate 34% among 520; AID 651678; in the data active means inhibition mostly above about 35%, no sharp cut-off; inactive means mostly below about 32%
# SENP1 kin conf: confirmation of human SENP1 SUMO protease inhibitors, kinetic | inhibition, % at 10 µM | hit rate 26% among 520 | shares compounds with SENP1 inh | recombinant SENP1, CyPet-SUMO1-YPet FRET kinetic cleavage; in the data active means inhibition mostly above about 32%, no sharp cut-off; inactive means mostly below about 29%
# CSN5 deneddyl: validation of inhibitors of human CSN-mediated cullin deneddylation. shares compounds with CSN deneddyl inh. Csn5 deneddylation of SCF-Nedd8OG, fluorescence polarization, 90 min. inhibition, % at 16.6 µM. hit rate 62% among 540. AID 720654; in the data active means inhibition above about 50%
# MMP-2 counter-2: blocks human MMP-2 in a CSN deneddylation counter-screen; shares compounds with CSN deneddyl inh; recombinant MMP-2, FRET substrate fluorescence, 60 min; inhibition, % at 16.6 µM; hit rate 33% among 540;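 active means corrected plate-normalized z-score of 5 or more, or -5 or less, or inhibition of 15% or more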
# Thrombin counter: blocks bovine thrombin in a CSN deneddylation counter-screen | inhibition, % at 16.6 µM | shares compounds with CSN deneddyl inh | bovine thrombin cleavage of Ub4-pepOG, fluorescence polarization | hit rate 49% among 540 | AID 720656;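 active means inhibition at or above a set limit, with a fluorescence interference ratio between 0.5 and a set maximum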
# Hits are given with their value; . = inactive; / = not tested or not shown. Rows were chosen to be rich in hits. Some 1.6% of all compounds tested hit in one or more screens of this group. Unless noted, no stated cut-off is given here; in the data, active means inhibition above about 40%; inactive means the rest.
SMILES,SENP1 inh,TPT1 inhibitor,Rpn11 block,HNF4A DNA FP,CSN deneddyl inh,TPT1 inh confirm,RNase T1 counter,Rpn11 confirm,MMP-2 counter-1,Thrombin inh,others
C=CCc1c(C)nc(-c2ccccc2)nc1Nc1ccccc1O,47,25,55,.,.,40,52,.,.,.,SENP1 inh conf=.;SENP1 kin conf=.
COc1ccc(C)cc1Nc1n[n+](-c2ccccc2)c(-c2ccc(N(C)C)cc2)s1,41,51,60,68,.,90,99,75,.,127,
CC(C)(C)C1=CC(O)(c2ccccc2)C=C(C(C)(C)C)C1=O,.,.,.,.,.,/,/,/,/,/,
CN(/N=C/c1ccc(-c2ccc([N+](=O)[O-])cc2)o1)c1ccccc1,.,73,/,48,50,74,82,/,/,/,CSN5 deneddyl=92;MMP-2 counter-2=.;Thrombin counter=25
O=C(CCN1C(=O)/C(=C\c2cccs2)SC1=S)Nc1ccccn1,.,31.7,60.7,.,.,27.6,41.0,60.5,.,.,
O=C(NC1CCCCC1)c1cccc(NC(=O)c2ccccc2Cl)c1,.,/,.,.,.,/,/,/,/,/,
CCN(CC)S(=O)(=O)c1cc(NC(=O)CCNC(=O)c2ccco2)ccc1C,.,.,.,.,.,/,/,/,/,/,
O=C(N/N=C\c1c(O)ccc2ccccc12)c1ccc(S(=O)(=O)N2CCCCC2)cc1,.,96,/,71,96,100,101,/,/,/,CSN5 deneddyl=176;MMP-2 counter-2=-44;Thrombin counter=.
Cc1ccc(/C=C(\C#N)C(=O)Nc2c(C)cccc2C)s1,.,30.0,85.1,.,35.4,40.6,52.9,96.4,.,80.3,
CC(C)(C)OC(=O)[C@H](Cc1ccccc1)NC(=O)c1nc[nH]c1C(=O)N[C@@H](Cc1ccccc1)C(=O)OC(C)(C)C,.,.,.,.,.,/,/,/,/,/,
C[C@@H]1CN([C@H](C)CO)C(=O)c2c(c3ccccc3n2C)-c2ccccc2CO[C@@H]1CN(C)S(=O)(=O)c1cccs1,.,/,.,.,.,/,/,/,/,/,
Cc1cccc(NC(=O)c2ccc(NCCc3ccccc3)c([N+](=O)[O-])c2)c1,86,46,/,.,89,111,133,/,/,/,SENP1 inh conf=.;SENP1 kin conf=.
O=C(/C=C/c1cn(CC(O)CN2CCCCC2)c2ccccc12)c1cccs1 (centres undefined),.,64.5,/,.,.,65.2,72.1,/,/,/,
CCN1/C(=C/C=C/C=C/C=C/c2sc3ccccc3[n+]2CC)Sc2ccccc21,.,30.1,.,59.5,.,.,28.6,/,/,/,
COc1ccc(N=Cc2oc3ccc4ccccc4c3c2O)cc1,.,114.1,55.5,.,.,71.0,75.2,59.8,.,.,
O=C(C[n+]1cc(Br)cc2ccccc21)c1ccc(Br)cc1,52,27,.,.,.,36,48,/,/,/,SENP1 inh conf=.;SENP1 kin conf=.
O=c1[nH]ncc2c3ccccc3n(Cc3cccc(Cl)c3)c12,86,69,/,63,.,157,137,/,/,/,SENP1 inh conf=106;SENP1 kin conf=62
CN1CCc2nc(NC(=O)c3cccc(S(=O)(=O)N4CCc5ccccc54)c3)sc2C1,.,49,75,50,41,.,29,.,.,.,
COc1ccc(OC)c(CN2C(=O)c3ccccc3C2c2nnnn2C2CCCC2)c1 (centres undefined),.,/,/,.,.,/,/,/,/,/,
COc1ccc(Nc2nc3cc(C)ccc3cc2C#N)c(OC)c1,.,.,.,.,.,/,/,/,/,/,
COc1ccc(S(=O)(=O)N2CC(O)CC2C(=O)OCc2nc3sc(C)c(C)c3c(=O)[nH]2)cc1 (centres undefined),.,33,47,.,.,47,65,.,.,.,
COc1ccc(C(=O)C2CCCN(S(=O)(=O)c3ccccc3F)C2)c(C)c1 (centres undefined),.,.,.,.,.,/,/,/,/,/,
CCO/C=C1/C(=O)N(c2ccc(OC)cc2)C(=O)c2ccccc21,.,.,.,.,.,/,/,/,/,/,
CC(C)(C)NC(=O)COC(=O)c1ccc(Cl)c(S(N)(=O)=O)c1,.,.,.,.,.,/,/,/,/,/,
COc1ccc(Br)cc1C1NC(=O)c2c(sc3c2CCN(C)C3)N1 (centres undefined),.,/,.,.,.,/,/,/,/,/,
SMILES,SENP1 inh,TPT1 inhibitor,Rpn11 block,HNF4A DNA FP,CSN deneddyl inh,TPT1 inh confirm,RNase T1 counter,Rpn11 confirm,MMP-2 counter-1,Thrombin inh,others
Cc1cc(NC(=O)c2cccc(S(=O)(=O)N3CCCCC3)c2)no1,.,.,.,.,.,/,/,/,/,/,
COc1ccc(CN2CCN(c3nc4ccccc4s3)CC2)cc1,.,/,.,.,.,/,/,/,/,/,
Cc1ccc(NC(=O)c2ncn(CCCN3CCN(Cc4cccc5ccccc45)CC3)n2)cc1C,.,/,.,.,.,/,/,/,/,/,
CC(O)Cn1c(N2CCCC2)nc2c1c(=O)n(C)c(=O)n2C (centres undefined),.,.,.,.,.,/,/,/,/,/,
COc1ccc(C)cc1Nc1n[n+](-c2ccccc2)c(-c2ccc(OC)c(OC)c2OC)s1,.,.,.,.,.,/,/,/,/,/,
Nc1ccc(/C=C/C(=O)c2ccco2)cc1,.,72.7,90.1,.,.,80.8,91.5,76.7,.,66.7,
O=C(CCN1C(=O)/C(=C/c2cccs2)SC1=S)Nc1cccc(C(=O)O)c1,.,53.4,41.7,.,.,48.3,63.2,47.0,.,51.3,
CCN1C(=O)C2(C(C#N)=C(N)Oc3cc(C)oc(=O)c32)c2ccccc21 (centres undefined),.,.,.,.,.,/,/,/,/,/,

# Screening data (PubChem)
